Source: PubChem BioAssay
An excerpt weighted towards active compounds, which were near 2.6% of everything screened.
NPY Y2 blocker – NPY-Y2 receptor antagonists, primary screen, cell-based. NPY-Y2 expressing cells, antagonist mode. hit rate 0.99% among 140,000. Neuropeptide Y receptor type 2 (Homo sapiens), P49146. inhibition, % at 2.7 µM
Target sequence (P49146 whole entry, looked up): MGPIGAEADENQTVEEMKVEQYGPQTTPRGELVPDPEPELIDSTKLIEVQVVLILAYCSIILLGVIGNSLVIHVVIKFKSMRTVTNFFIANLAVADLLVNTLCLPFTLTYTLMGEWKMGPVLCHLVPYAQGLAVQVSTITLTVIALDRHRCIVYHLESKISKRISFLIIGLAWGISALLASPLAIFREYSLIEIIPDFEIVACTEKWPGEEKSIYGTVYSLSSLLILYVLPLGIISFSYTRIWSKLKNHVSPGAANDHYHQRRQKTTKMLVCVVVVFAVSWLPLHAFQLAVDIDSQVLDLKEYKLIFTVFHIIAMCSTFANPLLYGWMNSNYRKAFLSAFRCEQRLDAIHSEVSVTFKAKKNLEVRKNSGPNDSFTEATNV
NPY-Y1 antag – NPY-Y1 receptor antagonists, primary screen, cell-based. Neuropeptide Y receptor type 1 (Homo sapiens), P25929. HEK293-CNG Y1 cells, membrane potential fluorescence; NPY at EC95, then isoproterenol. inhibition, % at 3.6 µM. hit rate 1% among 200,000. AID 1040, 2008;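 active = inhibition above the campaign mean inhibition of all tested compounds plus 3 SD, cut at about 20% in these data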
Target sequence (P25929 whole entry, looked up): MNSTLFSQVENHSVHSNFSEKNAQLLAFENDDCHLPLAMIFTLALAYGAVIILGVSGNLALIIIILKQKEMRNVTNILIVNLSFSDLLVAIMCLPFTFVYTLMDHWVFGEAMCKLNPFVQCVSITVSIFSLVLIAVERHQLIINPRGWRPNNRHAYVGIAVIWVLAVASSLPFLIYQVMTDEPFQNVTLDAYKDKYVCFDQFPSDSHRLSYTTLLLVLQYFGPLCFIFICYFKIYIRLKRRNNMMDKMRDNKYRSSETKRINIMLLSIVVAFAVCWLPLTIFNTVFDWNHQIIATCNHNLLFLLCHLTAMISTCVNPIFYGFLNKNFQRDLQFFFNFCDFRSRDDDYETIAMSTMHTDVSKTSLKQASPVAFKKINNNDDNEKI
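Test system – HEK293 Y1/CNG channel cell line · Also added – NPY agonist 25 nM, then isoproterenol 1 µM plus Ro 20-1724 25 µM · Compound dosing – one concentration, 3.6 µM, in 0.4% DMSO · Schedule – compound incubation 1 h at room temperature, readout 45 min post-stimulation · Technique – fluorescence, membrane potential probe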
MT stabilizer – microtubule stabilizers in HeLa cells, primary screen, imaging, high-content imaging; HeLa tubulin immunostaining HCS, 24 h; share of cells brighter than vehicle mean+2SD; % tubulin-high responders, % at 10 µM; hit rate 0.83% among 200,000;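 active = plate Z-score above 3 for both tubulin-high and condensed-nucleus cell shares, with cell loss under 80%, at 10 µM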;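 also: anti alpha tubulin signal scored within the nucleus-defined area of each cell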
NPY2 pot ag – NPY-Y2 potentiators or agonists, primary screen, cell-based; cells expressing NPY-Y2, potentiator/agonist read-out; Neuropeptide Y receptor type 2 (Homo sapiens), P49146; hit rate 0.45% among 220,000; activation, % at 3.6 µM; in the data active = activation above about 27%;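 also: cells stimulated with NPY near EC25 plus isoproterenol at EC100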
b-catenin transl – modulators of beta-catenin nuclear translocation, primary screen, imaging, HeLa cells, immunofluorescence, high-content; hit rate 0.3% among 190,000; nuclear translocation activity, % at 5 µM;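 active = nuclear translocation activity above 50% at 5 µM, with a well cell count of 50 or more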;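 also: per-cell ratio of nuclear to cytoplasmic median beta-catenin stain intensity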
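Test system: human HeLa cells, native beta-catenin. Compound dosing: 5 µM primary single dose, 0.1% DMSO, 0.02–20 µM confirmation series. Incubation: compound exposure 24 h at 37°C. Detection: beta-catenin immunostaining with DAPI counterstain, 20x imaging, 6 fields/well. Read-out basis: Nuclear/cytoplasmic beta-catenin signal ratio, % activation.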
NPY-Y1 PAM-ag – NPY-Y1 receptor potentiators or agonists, primary screen, cell-based | NPY-Y1 expressing cells, potentiator/agonist activation | AID 1304, 2008 | hit rate 0.37% among 220,000 | activation, % at 3.6 µM; in the data active = activation above about 33%, passing the limit was not always enough;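 also: cells stimulated with NPY at EC10 then isoproterenol at EC100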
NPY1 antag conf – NPY-Y1 receptor antagonists, retest of hits, confirmation, HEK293-CNG cells, membrane potential fluorescence, triplicate. shares compounds with NPY-Y1 antag. cAMP; NPY challenge against isoproterenol-raised cAMP. inhibition, % at 3.6 µM. hit rate 21% among 1,200. AID 1254, 2008; in the data active = inhibition above about 20%
NPY2 antag ctr – NPY-Y2 receptor antagonists, selectivity check, confirmation, counter-screen for NPY-Y1 antagonist project, HEK293-CNG cells, membrane potential fluorescence, triplicate. inhibition, % at 3.6 µM. hit rate 28% among 1,200. AID 1255, 2008. antagonism; cells given NPY, then isoproterenol. shares compounds with NPY-Y1 antag
NPY-Y2 confirm – NPY-Y2 potentiators or agonists, confirmation, cell-based. hit rate 20% among 450. activation, % at 3.6 µM. cell-based NPY-Y2 potentiator/agonist assay. shares compounds with NPY2 pot ag; in the data active = activation above about 33%
NPY-Y1 counter – NPY-Y1 potentiators or agonists, counter-screen for NPY-Y2 potentiator project, cell-based, fluorescence. shares compounds with NPY2 pot ag. Y1 HEK293-CNG cells, membrane potential fluorescence. activation, % at 3.6 µM. hit rate 20% among 450. AID 1651, 2009; in the data active = activation above about 45%;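 also: cells stimulated with submaximal NPY then isoproterenol with phosphodiesterase inhibitor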
NPY-Y1 ag 2 – NPY-Y1 direct agonists, selectivity assay for NPY-Y2 potentiator project, cell-based, fluorescence. shares compounds with NPY2 pot ag. HEK293 Y1-CNGC, membrane potential fluorescence, agonism. activation, % at 3.6 µM. hit rate 37% among 450;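 active = activation above the mean of DMSO-only control wells plus 3 SD, cut at about 18% in these data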;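 also: cells stimulated with 1 µM isoproterenol plus the PDE inhibitor Ro 20-1724; Y1 agonists lower the membrane potential dye signal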
CNGC inh – CNGC cAMP sensor activity inhibitors, counter-screen for NPY-Y2 potentiator project, cell-based, HEK293-CNG parental, membrane potential fluorescence | shares compounds with NPY2 pot ag | inhibition, % at 3.6 µM | isoproterenol cAMP | AID 1703, 2009 | hit rate 32% among 450;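 active = inhibition above the control-well mean plus 3 SD of those wells, cut at about 22% in these data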
Y2 agonist ctr – NPY-Y2 direct agonists, counter-screen for NPY-Y2 potentiator project, cell-based, fluorescence | HEK293 Y2/CNGC cells, membrane potential fluorescence, agonist mode | hit rate 56% among 450 | shares compounds with NPY2 pot ag | activation, % at 3.6 µM;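 active = activation above the mean of solvent-only control wells plus 3 SD, cut at about 10% in these data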;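 also: cells stimulated by isoproterenol with no NPY added so direct agonism is tested; agonism lowers probe fluorescence through less cAMP and CNG channel opening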
Hits are given with their value; – = inactive; · = no result given. Rule as the data show it, unless noted: active = inhibition above about 17%; inactive = the rest.

SMILES	NPY Y2 blocker	NPY-Y1 antag	MT stabilizer	NPY2 pot ag	b-catenin transl	NPY-Y1 PAM-ag	NPY1 antag conf	NPY2 antag ctr	others
CCN(CC)C(=O)/C(=C\c1ccc(Br)cc1)NC(=O)c1ccccc1OC	–	23	–	–	–	–	–	–
CC(C)N=C(NS(=O)(=O)NC(=O)c1ccccc1)c1ccccc1	·	–	–	–	–	–	·	·
CC1CCN(c2nc(-c3cccnc3)nc3scc(-c4ccccc4)c23)CC1	–	–	–	–	–	–	·	·
O=C(Cc1ccc(Cl)cc1)Nc1ccccc1N1CCOCC1	–	–	–	–	–	–	·	·
Cc1ccc(-n2ncc(C(=O)Nc3cc(Cl)cc(Cl)c3)c2C2CCNCC2)cc1C	·	34	–	51	–	–	–	–	NPY-Y2 confirm=48;NPY-Y1 counter=62;NPY-Y1 ag 2=–;CNGC inh=26;Y2 agonist ctr=31
Cn1c(=O)c(C(=O)COc2ccc(F)cc2Cl)c(N)n(Cc2ccccc2)c1=O	·	31.7	–	–	–	–	–	55.2
COc1cc2cc(C(=O)O)n(C)c2c(OC)c1OC	–	25	–	–	–	–	–	–
CCSC(=Nc1ccccc1)Nc1ccccc1	·	–	–	–	–	–	·	·
Cc1ccc(S(=O)(=O)CCC(=O)Nc2ccc(F)cc2)cc1	·	–	–	–	–	–	·	·
Cc1c(CN(C)C)c2c(n1C)C(=O)c1ccc(Br)cc1-2	–	–	–	–	–	–	·	·
CCCOc1ccc(N2C(=O)CC(N3CCN(CCN=CC4C(=O)CC(C)(C)CC4=O)CC3)C2=O)cc1 (centres undefined)	·	–	–	–	–	–	·	·
Nc1ccc(Nc2ccccc2)c(Cl)c1	–	–	–	–	–	–	·	·
CC(NC(=O)Nc1nnc(C(F)(F)F)s1)(C(F)(F)F)C(F)(F)F	–	43	–	58	–	–	27	–	NPY-Y2 confirm=–;NPY-Y1 counter=–;NPY-Y1 ag 2=–;CNGC inh=–;Y2 agonist ctr=–
O=C(Nc1ccccc1N1CCCCC1)c1ccccc1F	–	–	–	–	–	–	·	·
CC(C)(C)N(Cc1ccccc1)C(=O)COC(=O)Cn1cnc2ccccc2c1=O	·	–	–	–	–	–	·	·
Nc1ccccc1C(=O)NNc1ncc(C(F)(F)F)cc1Cl	–	21	–	–	–	–	–	–
Cc1cc(-c2ccccc2)nc(Oc2cccc(C(F)(F)F)c2)c1S(C)(=O)=O	–	29	–	–	–	–	–	–
CCC(C)(C(=O)NC1CCCC1)N(Cc1ccco1)C(=O)c1ccc2c(c1)OCO2 (centres undefined)	–	37	–	–	–	–	–	–
COc1ccccc1Nc1nc(N)nc(CN2CCC(Cc3ccccc3)CC2)n1	–	25	–	–	·	–	–	22
Cc1[nH]c2ccccc2c1C(=O)CSc1ccc(Cl)cc1	·	–	–	–	–	–	·	·
Cc1cc(C)c2c(CN3CCN(C/C=C/c4ccccc4)CC3)cc(=O)oc2c1	–	25	–	–	–	–	–	18
CC1CCCCC1NC(=O)CN1C(=O)NC(Cc2ccccc2)(Cc2ccccc2)C1=O (centres undefined)	–	24	–	–	–	–	31	28
Cc1nccn1CC(=O)N/N=C/c1cccc(O)c1	–	–	–	–	–	–	·	·
CCOC(=O)N1CCN(C(=O)CSCC(=O)Nc2nc(-c3ccc(-c4ccccc4)cc3)cs2)CC1	–	21	–	33	–	–	–	–	NPY-Y2 confirm=–;NPY-Y1 counter=–;NPY-Y1 ag 2=–;CNGC inh=–;Y2 agonist ctr=–
CC(C)(C)NCc1cc(Cl)ccc1OCc1ccccc1F	·	24	–	31	–	–	–	–	NPY-Y2 confirm=–;NPY-Y1 counter=–;NPY-Y1 ag 2=–;CNGC inh=–;Y2 agonist ctr=–
SMILES	NPY Y2 blocker	NPY-Y1 antag	MT stabilizer	NPY2 pot ag	b-catenin transl	NPY-Y1 PAM-ag	NPY1 antag conf	NPY2 antag ctr	others
COc1ccc(CN(C)CC(=O)c2c(N)n(Cc3ccccc3)c(=O)n(C)c2=O)c(OC)c1	–	24.0	–	–	–	–	–	–
COc1ccc(C)cc1N(C(=O)c1ccc(F)cc1)c1nc2ccccc2s1	–	22	–	–	–	–	–	–
CCCCOCCCNC(=O)N[C@H](C(=O)OC)C(C)CC (some centres undefined)	·	·	·	–	–	–	·	·
COC(=O)c1ccc(Cn2cnc3c(sc4nc(N5CCOCC5)c5c(c43)CCCC5)c2=O)o1	–	–	–	–	·	–	·	·
CCc1ccc2nc(NC(=O)CCCc3cccs3)sc2c1	–	24	–	–	–	–	–	–
O=C(C(Sc1ccccc1)c1ccc(Br)cc1)N1CCOCC1 (centres undefined)	–	–	–	–	–	–	·	·
CC(C)OC(=O)c1c(N)n(CCCN2CCOCC2)c2nc3ccccc3nc12	–	–	–	–	·	–	·	·
COc1ccc(-c2cn3c(C)c(C(=O)NCc4ccc5c(c4)OCO5)sc3n2)cc1	–	–	–	–	·	–	·	·
